Reference: ChEMBL document CHEMBL1129461 (J Med Chem, 1996)
pIC50: −log10 of the molar value.

biological target: not listed separately; test: Inhibition of rat brain Casein kinase II
Method in brief: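 Casein kinase II isolated from rat brain homogenate; 20 mM Tris-HCl pH 7.5, 5 mM NaF, casein substrate, 10 mM MgCl2, 30 μM [γ-32P]ATP, inhibitor in DMSO. Room temperature 10 min, stopped with ice-cold TCA plus BSA; precipitate filtered onto glass fiber and β-counted.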

pIC50	Structure (SMILES)
< 4.30	CC(CCc1ccc(O)cc1)OC(=O)c1cc(O)c(C(=O)c2c(O)cccc2C(=O)O)c(O)c1 (stereo not given)
< 4.30	O=C(OCC(Cc1ccc(O)cc1)NS(=O)(=O)c1ccccc1)c1cc(O)c(C(=O)c2c(O)cccc2C(=O)O)c(O)c1 (stereo not given)

biological target: not listed separately; test: Inhibition of rat brain Ca 2+/Calmodulin dependent kinase
Method in brief: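 Ca2+/calmodulin kinase isolated from rat brain homogenate; 50 mM Tris-HCl pH 7.5, 5 mM β-mercaptoethanol, 400 μM EGTA, 700 μM CaCl2, 10 mM MgCl2, 200 μg/mL histone type HA, 30 μM [γ-32P]ATP, inhibitor in DMSO. Room temperature 10 min, ice-cold TCA plus BSA stop, precipitate filtered and β-counted.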

pIC50	Structure (SMILES)
7.52	O=C(N[C@@H]1CNCCC[C@H]1OC(=O)c1cc(O)c(C(=O)c2c(O)cccc2C(=O)O)c(O)c1)c1ccc(O)cc1 [BALANOL]
< 4.30	CC(CCc1ccc(O)cc1)OC(=O)c1cc(O)c(C(=O)c2c(O)cccc2C(=O)O)c(O)c1 (stereo not given)
4.49	O=C(OCC(Cc1ccc(O)cc1)NS(=O)(=O)c1ccccc1)c1cc(O)c(C(=O)c2c(O)cccc2C(=O)O)c(O)c1 (stereo not given)

biological target: T1, Protein kinase C beta type (Homo sapiens, UniProt P05771); test: Evaluated against recombinant human Protein kinase C beta 1
Method in brief: (§1)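 Recombinant human PKC isozymes expressed in SF9 cells via baculovirus, partly purified (50–90%). 32P transfer from 30 μM [32P]ATP to 200 μg/mL histone IIIS in 20 mM Hepes pH 7.5, 10 mM MgCl2, EGTA, CaCl2, phosphatidylserine, and diacylglycerol at the isozyme-dependent level giving half-maximal activation. 10 min at 30 °C, TCA stop, filter counting. No-lipid background subtracted.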

T1 sequence (P05771 whole entry): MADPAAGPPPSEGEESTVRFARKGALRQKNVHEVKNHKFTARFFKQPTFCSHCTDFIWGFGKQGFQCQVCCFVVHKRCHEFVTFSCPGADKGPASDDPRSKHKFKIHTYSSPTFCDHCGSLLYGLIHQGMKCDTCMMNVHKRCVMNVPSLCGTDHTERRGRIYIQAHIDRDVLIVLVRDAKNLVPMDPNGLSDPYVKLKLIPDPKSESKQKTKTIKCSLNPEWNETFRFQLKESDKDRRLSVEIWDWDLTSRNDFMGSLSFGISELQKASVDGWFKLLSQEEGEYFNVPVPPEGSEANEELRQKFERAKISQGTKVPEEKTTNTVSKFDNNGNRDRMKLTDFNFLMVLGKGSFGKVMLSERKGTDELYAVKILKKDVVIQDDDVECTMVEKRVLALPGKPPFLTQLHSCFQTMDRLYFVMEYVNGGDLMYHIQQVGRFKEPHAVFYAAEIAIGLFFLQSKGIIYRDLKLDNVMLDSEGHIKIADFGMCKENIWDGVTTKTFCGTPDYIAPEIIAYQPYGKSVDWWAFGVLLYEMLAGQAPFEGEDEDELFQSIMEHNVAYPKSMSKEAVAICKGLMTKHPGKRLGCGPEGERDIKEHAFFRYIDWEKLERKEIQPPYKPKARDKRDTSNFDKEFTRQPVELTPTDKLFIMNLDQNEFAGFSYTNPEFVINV

Structure (SMILES)	pIC50
O=C(OC1CCCC1Oc1ccc(O)cc1)c1cc(O)c(C(=O)c2c(O)cccc2C(=O)O)c(O)c1 (stereo not given)	7.70
CC(CCc1ccc(O)cc1)OC(=O)c1cc(O)c(C(=O)c2c(O)cccc2C(=O)O)c(O)c1 (stereo not given)	7.40

The next lines start with the values.

pIC50	Structure (SMILES)
5.44	O=C(NC(COC(=O)c1cc(O)c(C(=O)c2c(O)cccc2C(=O)O)c(O)c1)Cc1ccc(O)cc1)c1ccc(O)cc1 (stereo not given)
5.66	COC(=O)c1cccc(O)c1C(=O)c1c(O)cc(C(=O)OC[C@@H](Cc2ccc(O)cc2)NS(=O)(=O)c2ccccc2)cc1O
6.66	O=C(OCC(Cc1ccc(O)cc1)NS(=O)(=O)c1ccccc1)c1cc(O)c(C(=O)c2c(O)cccc2C(=O)O)c(O)c1 (stereo not given)

biological target: T1, Protein kinase C beta type; test: Evaluated against recombinant human Protein kinase C beta 2; method in brief: as §1

Structure (SMILES)	pIC50
O=C(OC1CCCC1Oc1ccc(O)cc1)c1cc(O)c(C(=O)c2c(O)cccc2C(=O)O)c(O)c1 (stereo not given)	7.70
CC(CCc1ccc(O)cc1)OC(=O)c1cc(O)c(C(=O)c2c(O)cccc2C(=O)O)c(O)c1 (stereo not given)	7.52

Second part, the molecule after the results:

pIC50	Structure (SMILES)
5.52	O=C(NC(COC(=O)c1cc(O)c(C(=O)c2c(O)cccc2C(=O)O)c(O)c1)Cc1ccc(O)cc1)c1ccc(O)cc1 (stereo not given)
6.47	COC(=O)c1cccc(O)c1C(=O)c1c(O)cc(C(=O)OC[C@@H](Cc2ccc(O)cc2)NS(=O)(=O)c2ccccc2)cc1O
7.52	O=C(OCC(Cc1ccc(O)cc1)NS(=O)(=O)c1ccccc1)c1cc(O)c(C(=O)c2c(O)cccc2C(=O)O)c(O)c1 (stereo not given)

biological target: Protein kinase C gamma type (Homo sapiens, UniProt P05129); test: Evaluated against recombinant human Protein kinase C gamma; method in brief: as §1

Structure (SMILES)	pIC50
O=C(OC1CCCC1Oc1ccc(O)cc1)c1cc(O)c(C(=O)c2c(O)cccc2C(=O)O)c(O)c1 (stereo not given)	6.60
CC(CCc1ccc(O)cc1)OC(=O)c1cc(O)c(C(=O)c2c(O)cccc2C(=O)O)c(O)c1 (stereo not given)	6.60

Other lines, results leading:

pIC50	Structure (SMILES)
5.54	O=C(NC(COC(=O)c1cc(O)c(C(=O)c2c(O)cccc2C(=O)O)c(O)c1)Cc1ccc(O)cc1)c1ccc(O)cc1 (stereo not given)
5.35	COC(=O)c1cccc(O)c1C(=O)c1c(O)cc(C(=O)OC[C@@H](Cc2ccc(O)cc2)NS(=O)(=O)c2ccccc2)cc1O
6.66	O=C(OCC(Cc1ccc(O)cc1)NS(=O)(=O)c1ccccc1)c1cc(O)c(C(=O)c2c(O)cccc2C(=O)O)c(O)c1 (stereo not given)

biological target: Protein kinase C delta type (Homo sapiens, UniProt Q05655); test: Evaluated against recombinant human Protein kinase C delta; method in brief: as §1
Sequence (Q05655 whole entry): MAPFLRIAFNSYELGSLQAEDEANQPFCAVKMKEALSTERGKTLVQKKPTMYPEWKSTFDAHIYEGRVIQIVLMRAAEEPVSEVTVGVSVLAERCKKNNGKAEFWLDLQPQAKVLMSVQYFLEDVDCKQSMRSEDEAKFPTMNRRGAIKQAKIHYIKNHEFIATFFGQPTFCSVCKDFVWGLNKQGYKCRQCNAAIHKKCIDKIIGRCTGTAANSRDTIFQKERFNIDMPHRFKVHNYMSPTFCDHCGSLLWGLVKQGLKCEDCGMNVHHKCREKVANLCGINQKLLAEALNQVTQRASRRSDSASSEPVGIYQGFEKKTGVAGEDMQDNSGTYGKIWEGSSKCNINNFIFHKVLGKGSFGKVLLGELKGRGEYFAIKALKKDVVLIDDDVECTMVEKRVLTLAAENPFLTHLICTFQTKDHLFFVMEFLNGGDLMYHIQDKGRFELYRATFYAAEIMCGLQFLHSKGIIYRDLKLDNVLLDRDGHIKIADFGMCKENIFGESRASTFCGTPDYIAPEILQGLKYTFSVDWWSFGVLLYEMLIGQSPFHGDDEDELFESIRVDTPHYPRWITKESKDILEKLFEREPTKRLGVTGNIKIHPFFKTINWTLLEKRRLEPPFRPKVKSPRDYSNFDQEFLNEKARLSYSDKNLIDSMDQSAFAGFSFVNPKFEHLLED

Structure (SMILES)	pIC50
O=C(OC1CCCC1Oc1ccc(O)cc1)c1cc(O)c(C(=O)c2c(O)cccc2C(=O)O)c(O)c1 (stereo not given)	7.70
O=C(N[C@@H]1CNCCC[C@H]1OC(=O)c1cc(O)c(C(=O)c2c(O)cccc2C(=O)O)c(O)c1)c1ccc(O)cc1 [BALANOL]	7.70
CC(CCc1ccc(O)cc1)OC(=O)c1cc(O)c(C(=O)c2c(O)cccc2C(=O)O)c(O)c1 (stereo not given)	7.52

Now from value to molecule:

pIC50	Structure (SMILES)
6.09	O=C(NC(COC(=O)c1cc(O)c(C(=O)c2c(O)cccc2C(=O)O)c(O)c1)Cc1ccc(O)cc1)c1ccc(O)cc1 (stereo not given)
6.44	COC(=O)c1cccc(O)c1C(=O)c1c(O)cc(C(=O)OC[C@@H](Cc2ccc(O)cc2)NS(=O)(=O)c2ccccc2)cc1O
7.40	O=C(OCC(Cc1ccc(O)cc1)NS(=O)(=O)c1ccccc1)c1cc(O)c(C(=O)c2c(O)cccc2C(=O)O)c(O)c1 (stereo not given)

biological target: Protein kinase C alpha type (Homo sapiens, UniProt P17252); test: Evaluated against recombinant human Protein kinase C alpha; method in brief: as §1

Structure (SMILES)	pIC50
O=C(OC1CCCC1Oc1ccc(O)cc1)c1cc(O)c(C(=O)c2c(O)cccc2C(=O)O)c(O)c1 (stereo not given)	6.66
CC(CCc1ccc(O)cc1)OC(=O)c1cc(O)c(C(=O)c2c(O)cccc2C(=O)O)c(O)c1 (stereo not given)	6.39

Other lines, results leading:

pIC50	Structure (SMILES)
4.74	O=C(NC(COC(=O)c1cc(O)c(C(=O)c2c(O)cccc2C(=O)O)c(O)c1)Cc1ccc(O)cc1)c1ccc(O)cc1 (stereo not given)
4.74	COC(=O)c1cccc(O)c1C(=O)c1c(O)cc(C(=O)OC[C@@H](Cc2ccc(O)cc2)NS(=O)(=O)c2ccccc2)cc1O
6.96	O=C(OCC(Cc1ccc(O)cc1)NS(=O)(=O)c1ccccc1)c1cc(O)c(C(=O)c2c(O)cccc2C(=O)O)c(O)c1 (stereo not given)

biological target: T2, Protein kinase C epsilon type (Homo sapiens, UniProt Q02156); test: Evaluated against recombinant human Protein kinase C epsilon; method in brief: as §1
T2 sequence (Q02156 whole entry): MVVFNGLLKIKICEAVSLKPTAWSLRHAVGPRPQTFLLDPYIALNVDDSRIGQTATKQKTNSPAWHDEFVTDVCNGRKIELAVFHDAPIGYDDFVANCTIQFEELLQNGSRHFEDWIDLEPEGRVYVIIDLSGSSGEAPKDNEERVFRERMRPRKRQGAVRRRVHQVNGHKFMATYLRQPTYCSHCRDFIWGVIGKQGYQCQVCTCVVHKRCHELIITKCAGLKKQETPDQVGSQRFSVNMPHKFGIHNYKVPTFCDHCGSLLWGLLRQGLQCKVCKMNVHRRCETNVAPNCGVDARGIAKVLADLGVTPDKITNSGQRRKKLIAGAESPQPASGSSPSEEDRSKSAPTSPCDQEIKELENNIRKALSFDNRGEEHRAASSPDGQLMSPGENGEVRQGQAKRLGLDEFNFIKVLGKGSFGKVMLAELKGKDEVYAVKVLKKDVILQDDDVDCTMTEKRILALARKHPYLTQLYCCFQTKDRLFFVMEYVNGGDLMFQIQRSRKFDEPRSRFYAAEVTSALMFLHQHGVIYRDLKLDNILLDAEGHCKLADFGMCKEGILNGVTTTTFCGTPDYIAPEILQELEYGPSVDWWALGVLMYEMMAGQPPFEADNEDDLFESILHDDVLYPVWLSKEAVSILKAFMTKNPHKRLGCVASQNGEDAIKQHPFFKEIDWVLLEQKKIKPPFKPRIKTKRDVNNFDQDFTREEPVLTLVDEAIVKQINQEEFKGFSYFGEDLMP

Structure (SMILES)	pIC50
O=C(OC1CCCC1Oc1ccc(O)cc1)c1cc(O)c(C(=O)c2c(O)cccc2C(=O)O)c(O)c1 (stereo not given)	6.62
CC(CCc1ccc(O)cc1)OC(=O)c1cc(O)c(C(=O)c2c(O)cccc2C(=O)O)c(O)c1 (stereo not given)	6.55

Results, then the molecule that gave them:

pIC50	Structure (SMILES)
< 4.30	O=C(NC(COC(=O)c1cc(O)c(C(=O)c2c(O)cccc2C(=O)O)c(O)c1)Cc1ccc(O)cc1)c1ccc(O)cc1 (stereo not given)
4.42	COC(=O)c1cccc(O)c1C(=O)c1c(O)cc(C(=O)OC[C@@H](Cc2ccc(O)cc2)NS(=O)(=O)c2ccccc2)cc1O
6.49	O=C(OCC(Cc1ccc(O)cc1)NS(=O)(=O)c1ccccc1)c1cc(O)c(C(=O)c2c(O)cccc2C(=O)O)c(O)c1 (stereo not given)

biological target: Protein kinase C eta type (Homo sapiens, UniProt P24723); test: Evaluated against recombinant human Protein kinase C eta; method in brief: as §1
Sequence (P24723 whole entry): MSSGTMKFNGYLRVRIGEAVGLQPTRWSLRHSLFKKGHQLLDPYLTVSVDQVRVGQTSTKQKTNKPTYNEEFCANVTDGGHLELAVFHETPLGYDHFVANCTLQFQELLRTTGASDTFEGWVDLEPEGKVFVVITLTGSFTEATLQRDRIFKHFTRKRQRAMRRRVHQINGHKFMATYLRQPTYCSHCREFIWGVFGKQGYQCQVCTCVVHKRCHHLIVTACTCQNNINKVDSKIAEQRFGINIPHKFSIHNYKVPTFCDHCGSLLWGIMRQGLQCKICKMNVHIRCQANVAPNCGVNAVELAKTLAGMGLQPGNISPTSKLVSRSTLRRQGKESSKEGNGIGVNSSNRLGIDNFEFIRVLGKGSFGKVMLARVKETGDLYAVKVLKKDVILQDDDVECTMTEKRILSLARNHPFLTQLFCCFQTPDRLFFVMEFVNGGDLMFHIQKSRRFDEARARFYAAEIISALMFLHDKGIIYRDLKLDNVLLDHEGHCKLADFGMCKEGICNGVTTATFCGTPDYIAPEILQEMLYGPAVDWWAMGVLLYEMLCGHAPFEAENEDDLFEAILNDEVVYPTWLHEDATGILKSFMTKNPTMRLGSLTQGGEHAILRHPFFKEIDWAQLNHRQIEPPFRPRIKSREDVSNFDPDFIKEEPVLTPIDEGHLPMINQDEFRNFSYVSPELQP

Structure (SMILES)	pIC50
O=C(OC1CCCC1Oc1ccc(O)cc1)c1cc(O)c(C(=O)c2c(O)cccc2C(=O)O)c(O)c1 (stereo not given)	8.00
CC(CCc1ccc(O)cc1)OC(=O)c1cc(O)c(C(=O)c2c(O)cccc2C(=O)O)c(O)c1 (stereo not given)	7.70

Results, then the molecule that gave them:

pIC50	Structure (SMILES)
5.64	O=C(NC(COC(=O)c1cc(O)c(C(=O)c2c(O)cccc2C(=O)O)c(O)c1)Cc1ccc(O)cc1)c1ccc(O)cc1 (stereo not given)
> 7.30	COC(=O)c1cccc(O)c1C(=O)c1c(O)cc(C(=O)OC[C@@H](Cc2ccc(O)cc2)NS(=O)(=O)c2ccccc2)cc1O
7.70	O=C(OCC(Cc1ccc(O)cc1)NS(=O)(=O)c1ccccc1)c1cc(O)c(C(=O)c2c(O)cccc2C(=O)O)c(O)c1 (stereo not given)

biological target: Proto-oncogene tyrosine-protein kinase Src (Homo sapiens, UniProt P12931); test: Inhibition of src Protein Tyrosine Kinase
Method in brief: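 p60src tyrosine kinase with Raytide peptide substrate, run by the supplier's protocol except that Triton X-100 replaced Brij 35.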

Chain of Proto-oncogene tyrosine-protein kinase Src (P12931 2-536 limits assumed): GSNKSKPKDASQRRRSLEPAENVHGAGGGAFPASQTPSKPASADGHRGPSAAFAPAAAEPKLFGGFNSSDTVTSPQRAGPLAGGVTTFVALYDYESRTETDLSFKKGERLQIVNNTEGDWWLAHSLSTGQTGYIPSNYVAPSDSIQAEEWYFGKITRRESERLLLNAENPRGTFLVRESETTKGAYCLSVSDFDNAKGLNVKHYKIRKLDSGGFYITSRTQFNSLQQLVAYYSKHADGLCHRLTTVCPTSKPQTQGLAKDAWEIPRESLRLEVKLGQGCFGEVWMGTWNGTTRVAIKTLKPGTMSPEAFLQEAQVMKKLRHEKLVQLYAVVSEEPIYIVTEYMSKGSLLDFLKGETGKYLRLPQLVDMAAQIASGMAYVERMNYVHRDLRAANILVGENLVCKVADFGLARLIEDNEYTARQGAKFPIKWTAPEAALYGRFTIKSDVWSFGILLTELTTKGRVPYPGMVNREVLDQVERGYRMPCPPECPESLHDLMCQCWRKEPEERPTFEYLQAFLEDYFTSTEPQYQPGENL

pIC50	Structure (SMILES)
< 5.00	O=C(N[C@@H]1CNCCC[C@H]1OC(=O)c1cc(O)c(C(=O)c2c(O)cccc2C(=O)O)c(O)c1)c1ccc(O)cc1 [BALANOL]
< 4.90	O=C(OCC(Cc1ccc(O)cc1)NS(=O)(=O)c1ccccc1)c1cc(O)c(C(=O)c2c(O)cccc2C(=O)O)c(O)c1 (stereo not given)

biological target: neutrophil superoxide release (Homo sapiens); test: Inhibition of neutrophil superoxide release

IC50	Structure (SMILES)
930 nM	COC(=O)c1cccc(O)c1C(=O)c1c(O)cc(C(=O)OC[C@@H](Cc2ccc(O)cc2)NS(=O)(=O)c2ccccc2)cc1O

biological target: not listed separately; test: Evaluated against bovine heart Protein Kinase A (PKA)

Structure (SMILES)	pIC50
O=C(OC1CCCC1Oc1ccc(O)cc1)c1cc(O)c(C(=O)c2c(O)cccc2C(=O)O)c(O)c1 (stereo not given)	< 4.30
O=C(N[C@@H]1CNCCC[C@H]1OC(=O)c1cc(O)c(C(=O)c2c(O)cccc2C(=O)O)c(O)c1)c1ccc(O)cc1 [BALANOL]	7.40
CC(CCc1ccc(O)cc1)OC(=O)c1cc(O)c(C(=O)c2c(O)cccc2C(=O)O)c(O)c1 (stereo not given)	< 4.30

Now from value to molecule:

pIC50	Structure (SMILES)
< 4.30	O=C(NC(COC(=O)c1cc(O)c(C(=O)c2c(O)cccc2C(=O)O)c(O)c1)Cc1ccc(O)cc1)c1ccc(O)cc1 (stereo not given)
< 4.30	COC(=O)c1cccc(O)c1C(=O)c1c(O)cc(C(=O)OC[C@@H](Cc2ccc(O)cc2)NS(=O)(=O)c2ccccc2)cc1O
< 4.30	O=C(OCC(Cc1ccc(O)cc1)NS(=O)(=O)c1ccccc1)c1cc(O)c(C(=O)c2c(O)cccc2C(=O)O)c(O)c1 (stereo not given)
